PTEN del growth: growth suppressors of cells with PTEN tumor suppressor deletion; HCT116 PTEN-null viability, CellTiter-Glo, 60 h; stronger effect = lower value; viability, % at 10 µM; hit rate 1.2% among 140,000; AID 827;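 active = viability at or below a set limit, 4 SD under the median of all tested compounds, cut at about 3.7% in these data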;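 also: PTEN knockout HCT116 line with beta catenin targeted HCT116 as companion control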
H69AR growth 86K: growth inhibitors of human H69AR lung tumor cells | viability, % at 10 µM | AID 598 | H69AR lung tumor viability, ATP luminescence, 72 h; stronger effect = lower value | hit rate 6% among 85,000;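 active = viability at or below 40%; inactive = viability above 40%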;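 also: multidrug resistant small cell line overexpressing MRP-1 efflux transporter; 100% = mean luminescence of untreated control wells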
HUVEC inhibit: human endothelial cell proliferation inhibition. viability, % at 10 µM (by protocol). HUVEC proliferation, CellTiter-Glo luminescence, 72 h; stronger effect = lower value. hit rate 1.1% among 86,000;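 active = viability at or below 30%; inactive = viability above 30%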;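 also: 100% = median luminescence of DMSO-only cell control wells on each plate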
HCT116 bCat-KO: beta-catenin-lacking colon tumor cell growth suppression. HCT116 beta-catenin knockout viability, CellTiter-Glo, 60 h; stronger effect = lower value. AID 818. viability, % at 10 µM. hit rate 1.5% among 140,000;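 active = viability at or under a set limit, the compound median less 4 SD, cut at about 6% in these data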;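 also: 0% = Hyamine 1622 control at 20 µM and 100% = untreated cell control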
Lung fibro prol: blocks proliferation of human lung fibroblasts | LL 47 human lung fibroblast viability, ATP luminescence; stronger effect = lower value | viability, % at 10 µM | hit rate 1.1% among 85,000;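 active = viability at or below 50% in the single dose screen; inactive = viability above 50%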;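 also: compound exposure lasted 72 h before the ATP readout; 100% = median luminescence of untreated cell-only wells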
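Test system: LL 47 human lung fibroblasts / Incubation: 72 h compound exposure at 37 °C after overnight plating / Technique: luminescent ATP detection, CellTiter-Glo / Compound dosing: 0.1% DMSO in all compound wells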
* marks the source's active call; other numbers are inactive results. The sample as a whole holds a higher share of hits than the screen did.

What do the screens show for `Cc1ccc(S(=O)(=O)c2c(C)nn(C(C)(C)C)c2OC(=O)c2ccc(Br)o2)cc1`?
PTEN del growth: 87.5; H69AR growth 86K: 36.9*; HUVEC inhibit: 13.4*; HCT116 bCat-KO: 96.5; Lung fibro prol: 102.5

What do the screens show for `CCN(CC)S(=O)(=O)c1ccc2c(c1)nc(CCC(=O)Nc1cccc(C(F)(F)F)c1)n2CC`?
PTEN del growth: 69.7; H69AR growth 86K: 14.2*; HUVEC inhibit: 70.3; HCT116 bCat-KO: 72.3; Lung fibro prol: 91.0

How did CCN1/C(=C(\O)c2ccccc2)C(=O)c2ccccc2S1(=O)=O do in these assays?
PTEN del growth: 62.2; H69AR growth 86K: 32.6*; HUVEC inhibit: 62.0; HCT116 bCat-KO: 52.1; Lung fibro prol: 89.0

How did COc1ccc(OC)c2sc(NC(=O)c3ccc(S(=O)(=O)N(C)C)cc3)nc12 do in these assays?
PTEN del growth: 90.6; H69AR growth 86K: 20.9*; HUVEC inhibit: 63.5; HCT116 bCat-KO: 87.9; Lung fibro prol: 88.5

How did CCOc1cc(C(=O)Nc2cc(C)ccn2)cc(OCC)c1OCC do in these assays?
PTEN del growth: 37.0; H69AR growth 86K: 77.3; HUVEC inhibit: 85.2; HCT116 bCat-KO: 35.6; Lung fibro prol: 96.5

What do the screens show for `COc1ccc(CCN2C(=O)NC(NS(=O)(=O)c3ccc(N)cc3)(C(F)(F)F)C2=O)cc1OC` (centres undefined)?
PTEN del growth: 104.8; HCT116 bCat-KO: 95.0

What do the screens show for `CCOc1cc(CNC2CCCC2)cc(Cl)c1OCc1ccc(F)cc1`?
PTEN del growth: 0.9*; HCT116 bCat-KO: 0.9*

What do the screens show for `O=C(Nc1ccc(N2CCOCC2)cc1)Nc1ccc2nc(-c3ccco3)c(-c3ccco3)nc2c1`?
PTEN del growth: 48.2; H69AR growth 86K: 9.5*; HUVEC inhibit: 22.3*; HCT116 bCat-KO: 79.4; Lung fibro prol: 100.1

Results for Cc1oncc1C(=O)NC(C)C ?
PTEN del growth: 97.8; H69AR growth 86K: 109.4; HUVEC inhibit: 105.1; HCT116 bCat-KO: 102.5; Lung fibro prol: 102.4

How did CC(=O)N1CCCc2cc(S(=O)(=O)N(CC(C)C)CC(C)C)ccc21 do in these assays?
PTEN del growth: 82.8; H69AR growth 86K: 82.9; HUVEC inhibit: 95.0; HCT116 bCat-KO: 91.5; Lung fibro prol: 96.3

What do the screens show for `c1ccc2[nH]c(-c3ccnc4ccccc34)nc2c1`?
PTEN del growth: 98.5; H69AR growth 86K: 48.1; HUVEC inhibit: 94.3; HCT116 bCat-KO: 90.6; Lung fibro prol: 104.0

Results for Cc1cc(NC(=O)CSc2nc3c(c(=O)n2-c2ccc(Br)cc2)SCC3)no1 ?
PTEN del growth: 9.1; H69AR growth 86K: 19.8*; HUVEC inhibit: 52.7; HCT116 bCat-KO: 46.4; Lung fibro prol: 49.1*

How did CC1CCCN(S(=O)(=O)c2ccc(C(=O)Nc3nnc(-c4ccccc4Cl)o3)cc2)C1 (centres undefined) do in these assays?
PTEN del growth: 8.0; H69AR growth 86K: 30.8*; HUVEC inhibit: 3.9*; HCT116 bCat-KO: 13.4; Lung fibro prol: 46.6*

Results for CCNS(=O)(=O)c1ccc2c3c(cccc13)C(=O)N2 ?
PTEN del growth: 89.7; HCT116 bCat-KO: 93.2

How did Nc1nc(CN2CCC(Cc3ccccc3)CC2)nc(Nc2ccccc2)n1 do in these assays?
PTEN del growth: 68.6; H69AR growth 86K: 30.1*; HUVEC inhibit: 60.5; HCT116 bCat-KO: 56.2; Lung fibro prol: 66.9

Results for Cc1cc(C)c2nc(NNC(=O)c3cc(-c4cccs4)nc4ccccc34)sc2c1 ?
PTEN del growth: 4.1; HCT116 bCat-KO: 6.4

What do the screens show for `CCC(=O)NC(=S)NNC(=O)c1ccc(OC)cc1`?
PTEN del growth: 28.8; HCT116 bCat-KO: 38.0

Results for CCCn1c(=N)n(CC(O)COc2cccc(C)c2)c2ccccc21 (centres undefined) ?
PTEN del growth: 3.2*; H69AR growth 86K: 44.6; HUVEC inhibit: 87.3; HCT116 bCat-KO: 2.6*; Lung fibro prol: 83.6

Results for Cc1ccc(-n2c(SCC(=O)Nc3cc(C)on3)nc3c([nH]c4ccccc43)c2=O)cc1 ?
PTEN del growth: 59.6; H69AR growth 86K: 17.3*; HUVEC inhibit: 77.5; HCT116 bCat-KO: 79.3; Lung fibro prol: 88.7

How did CCc1cc2c(=O)c(-c3ccc4c(c3)OCCO4)coc2cc1OC(=O)c1ccco1 do in these assays?
PTEN del growth: 74.5; H69AR growth 86K: 15.1*; HUVEC inhibit: 72.2; HCT116 bCat-KO: 83.9; Lung fibro prol: 91.1

What do the screens show for `O=C(Nc1ccccc1)C(=O)Nc1ccccn1`?
PTEN del growth: 80.3; HCT116 bCat-KO: 85.0

Source: PubChem BioAssay (SRMLSC)
